Paper PMC4553108 (Xenobiotica; the fate of foreign compounds in biological …, 2015)

Tests used:
[1] = Stability / recovery of BI-94 in mouse plasma; format: in vitro ADME
Summary of the method: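 Mouse plasma (stored −80°C) spiked at 10 μg/mL, room temperature: undiluted, or diluted with one or nine volumes of water or 7.5 mM ammonium formate (pH 2.5). At 1, 20 and 60 min, extracted with four volumes MeOH and spun 16 000 × g for 10 min. Supernatant mixed 1:1 with 20% methanol in formate buffer. Post-extracted plasma was spiked after MeOH extraction. Analysed by LC-MS/MS, m/z 319.1→179.8; % recovery.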

[2] = Stability of BI-94 in monkey plasma; format: in vitro ADME; conditions: immediately after spiking (data not shown)
[3] = GSH adduct formation in solution; format: in vitro ADME
[4] = Stability of BI-94 in human plasma; format: in vitro ADME; conditions: immediately after spiking (data not shown)
[5] = NAC adduct formation in solution; format: in vitro ADME; conditions: deionized water, 30 min, direct MS; adducts of fragments of NAC and BI-94
Summary of the method: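 For structural identification, test compound (final 10 μg/mL) incubated 30 min in water with GSH or NAC, then analysed by direct LC-MS/MS and MS/MS. NAC adducts were screened by EMS-IDA-EPI (positive and negative ESI) only. GSH adducts were also screened by negative-mode precursor ion scans (m/z 254, 272) and by isotopic filtering with 1:1 GSH:[13C2,15N]-GSH.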

[6] = GSH and NAC adduct formation in spiked mouse plasma; format: in vitro ADME
Summary of the method: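 Freshly collected blank mouse blood/plasma and frozen plasma spiked at 10 μg/mL and held 5 and 20 min at room temperature. One frozen-plasma set was fortified with 9.8 μM GSH before spiking. Samples extracted with four volumes MeOH and spun at 16 000 × g for 10 min. Supernatant was mixed 1:1 with 20% methanol in 7.5 mM ammonium formate (pH 2.5). GSH/NAC adducts quantified by negative-mode LC-MS/MS MRM.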

[7] = Stability of BI-94 in rat plasma; format: in vitro ADME; conditions: immediately after spiking (data not shown)
[8] = target: human serum albumin (HSA)-T3 peptide (Homo sapiens, UniProt P02768); test: HSA-T3 peptide adduct formation in solution; format: in vitro ADME; conditions: deionized water, 30 min; MS/MS mass shifts +164 (A1) and +273 (A2)
Balb/c mice = test: GSH and NAC adduct formation in vivo after intravenous dose to mice
[9] = Stability of BI-94 in solution; format: physicochemical; conditions: for stability in solution: 10 μg/mL, up to 60 min
NCI 60 cell line panel = conditions: read-out: average GI50; average value in the NCI 60 cell line panel; cited from earlier work
[10] = water, after 60 min of incubation

human serum albumin (HSA)-T3 peptide, sequence (P02768 45-65 limits assumed): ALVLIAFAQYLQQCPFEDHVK

O=[N+]([O-])c1ccc(S(=O)(=O)Cc2ccccc2)c2nonc12 [BI-94, 4-(benzylsulfonyl)-7-(hydroxy(oxido)amino)-2,1,3-benzoxadiazole]
recovery from post-extracted plasma ([1]; blank plasma pre-treated with MeOH and formate buffer, after 60-min incubation): 100%
recovery from mouse plasma ([1]; immediately after spiking, plasma diluted with one or nine volumes of H2O): below detection limit
recovery from mouse plasma ([1]; immediately after spiking, undiluted mouse plasma, 10 μg/mL): below detection limit
recovery from mouse plasma ([1]; nine volume dilution with 7.5 mM NH4-formate buffer (pH 2.5)): completely recovered
recovery from mouse plasma ([1]; one volume dilution with 7.5 mM NH4-formate buffer (pH 2.5), 60 min of incubation): 10%
recovery from mouse plasma ([1]; one volume dilution with 7.5 mM NH4-formate buffer (pH 2.5), immediate): 62%
recovery from post-extracted plasma ([1]; plasma pretreated with MeOH, after 60-min incubation): 20%
recovery from post-extracted plasma ([1]; plasma pretreated with MeOH, immediately after spiking): 100%
recovery from plasma [2]: < 1%
BI-94 depleted on incubation with GSH ([3]; NH4-formate buffer of pH 2.5, over 1 h): 14%
decrease in BI-94 peak area on incubation with GSH ([3]; PBS, within 5 min of incubation): 94.5%
GSH adducts detected ([3]; deionized water, 30 min, direct MS, adducts with a fragment of BI-94): two adducts
decrease in BI-94 peak area on incubation with GSH [3, 10]: 64%
increase in peak area of A1 and A2 GSH adducts [3, 10]: 6 fold
recovery from plasma [4]: < 1%
NAC adducts detected [5]: three NAC adducts
GSH adducts (A1 and A2) and NAC adduct (A1) in spiked plasma ([6]; blank plasma freshly collected from mice, 10 μg/mL): detected
GSH and NAC adducts in spiked plasma ([6]; frozen blank mouse plasma): none of the adducts
recovery from plasma [7]: < 1%
adduct formation with HSA-T3 peptide, site [8]: forms adducts with albumin at the Cys34 position
time within which all three mice died after BI-94 administration (Balb/c mice; 10 mg/kg intravenous dose, male Balb/c mice (n = 3)): ≤ 2 h
BI-94 adducts with GSH (A1 and A2) and NAC (A1 and A2) in plasma in vivo (Balb/c mice; plasma 5 and 60 min after 10 mg/kg intravenous dose to mice): detected
stability in the autosampler ([9]; 48 h in 50 % methanol in H2O reconstitution solution (data not shown)): stable
stability in solution ([9]; NaOH or various buffers at pHs 7–9, room temperature): not stable
stability in solution ([9]; water and various buffers at pHs 2.5–5, room temperature): stable
GI50 (NCI 60 cell line panel): 22.9 µM
